Most compounds without a hit are left out; they make up all but 3.7% or so of the library.
KCNK9 inh – human KCNK9 channel inhibition. Q9NPC2. hit rate 1.2% among 310,000. B-score at 10 µM. HEK293 KCNK9, FluxOR thallium flux fluorescence; active compounds read low. AID 488922;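 active = ratio B-score over 3 SD below the library mean, with starting fluorescence within 5 SD of its mean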;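 also: negative B-score means less thallium flux so channel inhibition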
hERG rescue – compounds protecting human hERG from proarrhythmic drug block. CHO-hERG, FluxOR thallium flux, dofetilide IC70 present. activation (rescue from dofetilide block), less the hit threshold, % at 10 µM. hit rate 0.51% among 310,000. Q12809;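 active = activation above the mean of controls blocked by dofetilide plus 5 SD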;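 also: thallium influx through hERG after potassium depolarization seen as dye fluorescence rise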
KCNK3 block – human KCNK3 channel inhibition, primary screen; O14649; CHO-KCNK3 thallium flux, FluxOR fluorescence; active compounds read low; B-score at 10 µM; hit rate 0.84% among 340,000;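 active = B-score under library mean minus 4 SD, starting fluorescence ratio at most library mean plus 5 SD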;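 also: more negative B-score means stronger inhibition of thallium flux through KCNK3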
KCNQ1 act – potentiators or activators of human KCNQ1 potassium channel. CHO-K1 KCNQ1, thallium flux FluxOR fluorescence; active compounds read high. B-score at 10 µM. hit rate 0.35% among 310,000. AID 2648;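 active = fluorescence ratio B-score, a plate-corrected score, at least three library SD, with initial intensity B-score within 5 SD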
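Doses: Single concentration per compound, DMSO matched to controls | Test system: KCNQ1-transfected CHO-K1 cells | Timing: 90 min dye loading and 20 min compound exposure, both at room temperature | Measured by: Kinetic FluxOR thallium fluorescence, 10-s 1-Hz baseline, 110-s post-stimulus read | Medium: Assay buffer with matched DMSO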
Kir21 inh – blocks the mouse Kir2.1 inward-rectifier potassium channel; P35561; HEK293-Kir2.1, FluxOR thallium flux fluorescence; active compounds read low; B-score at 10 µM; hit rate 0.85% among 310,000;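 active = fluorescence ratio B-score at or below minus 3 SD of library scores, with starting-brightness B-score within 2 SD, cut at about -4.2 in these data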;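 also: channel flux triggered by added potassium and thallium sulfate stimulus; B-score of peak minus minimum fluorescence over baseline after thallium stimulus; more negative B-score means stronger Kir2.1 block with less thallium influx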
Target sequence (P35561 whole entry, looked up): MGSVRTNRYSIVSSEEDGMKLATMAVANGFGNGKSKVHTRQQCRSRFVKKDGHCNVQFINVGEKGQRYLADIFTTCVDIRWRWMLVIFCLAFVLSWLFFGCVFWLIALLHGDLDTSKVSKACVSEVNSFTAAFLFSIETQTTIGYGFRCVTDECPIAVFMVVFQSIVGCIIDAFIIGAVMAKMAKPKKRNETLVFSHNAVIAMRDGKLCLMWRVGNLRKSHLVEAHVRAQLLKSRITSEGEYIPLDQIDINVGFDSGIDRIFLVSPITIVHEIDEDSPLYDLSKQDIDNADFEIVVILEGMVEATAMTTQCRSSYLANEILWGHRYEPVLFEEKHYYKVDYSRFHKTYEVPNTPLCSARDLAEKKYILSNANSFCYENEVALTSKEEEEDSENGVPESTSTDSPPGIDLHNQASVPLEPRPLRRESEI
KCNQ1 block – blocks the human KCNQ1 potassium channel | P51787 | CHO-K1 KCNQ1, FluxOR thallium flux fluorescence; active compounds read high | B-score at 10 µM | hit rate 1.3% among 310,000;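 active = compounds whose thallium flux B-score, printed positive for inhibition, exceeds three library SD while starting fluorescence stays within three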;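 also: channel opened by potassium depolarization with thallium stimulus after 20 min compound exposure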
KCNK9 block conf – confirmation of human KCNK9 potassium channel inhibitors | inhibition, % at 10 µM | HEK293 KCNK9 cells, FluxOR thallium flux fluorescence | hit rate 43% among 4,900 | shares compounds with KCNK9 inh;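 active = thallium signal inhibited by more than 5 SD of the compound-free buffer control wells, on both duplicate plates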;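 also: 0% = assay buffer control wells without compound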
Kir2-1 spec – tests whether KCNK9 modulators also affect mouse Kir2.1; Kir2.1 cells, FluxOR thallium flux fluorescence; inhibition, % at 10 µM; hit rate 4% among 4,900; shares compounds with KCNK9 inh;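 active = thallium signal drop more than 5 SD beyond the mean of the no-compound control wells, seen in both duplicate plates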;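 also: signal is fluorescence rise after thallium addition divided by baseline fluorescence; plate controls were assay buffer only for no effect and full block by chlorpromazine control for full effect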
KCNK9 uninduced – non-induced cell nonspecific activity of KCNK9 modulators. AID 492997. shares compounds with KCNK9 inh. hit rate 40% among 4,900. inhibition, % at 10 µM. non-induced KCNK9-HEK293, FluxOR thallium flux;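 active = thallium signal drop beyond 5 SD of the untreated control mean, on both duplicate plates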;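 also: plate controls were buffer only IC0 wells for no effect and SID17386958 at its maximal inhibitory level for full effect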
KCNK3 inh conf – human KCNK3 channel inhibition, confirmation assay | hit rate 99% among 2,400 | shares compounds with KCNK3 block | CHO-KCNK3 thallium flux, FluxOR fluorescence; 0% buffer, 100% carvedilol maximal block | ratio percent of control, % at 10 µM;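 active = ratio percent of control, averaged over triplicates, above buffer control mean plus 5 SD, cut at about 64% in these data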;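 also: ratio is the fluorescence rise from min to max over baseline after thallium stimulus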
KCNK3 uninduced – counter-screen for KCNK3 inhibitors: effect in non-induced cells. shares compounds with KCNK3 block. non-induced KCNK3 parental cells, FluxOR thallium flux; active compounds read low. thallium flux ratio (lower = more inhibition) at 10 µM. hit rate 40% among 2,400;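 active = thallium flux ratio, averaged over three wells, more than 5 SD below the buffer control mean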;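 also: host cells are CHO cells without KCNK3 induction; ratio is peak minus trough fluorescence over baseline then normalized to buffer controls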
* = called active by the depositor; i = inactive; . = not tested or not shown.

SMILES	KCNK9 inh	hERG rescue	KCNK3 block	KCNQ1 act	Kir21 inh	KCNQ1 block	KCNK9 block conf	Kir2-1 spec	KCNK9 uninduced	KCNK3 inh conf	KCNK3 uninduced
CC(C)N1C(=O)C(Cc2nc3ccccc3c(=O)n2-c2ccccc2)c2ccccc21 (configuration not stated)	i	-6	i	i	-0.9	i	i	i	i	.	.
COC(=O)c1ccc(NS(=O)(=O)c2cc3c4c(c2)CCN4C(=O)CC3)cc1	i	-6	i	i	-0.1	i	.	.	.	.	.
CCCn1c(SCC#N)nc2c(c1=O)C1(CCCC1)Cc1ccccc1-2	-9.9*	-4	-10*	i	0.31	i	52%*	i	29%*	95*	i
Cc1ccc(C(C)C)c(OCCN2CCc3ccccc3C2)c1	i	0	-9.7*	i	-3.1	i	i	i	i	127*	i
Cc1ccc(NC(=O)CCSc2nnc(Cc3ccccc3)o2)cc1	i	3	i	i	-0.04	i	.	.	.	.	.
CCOc1ccccc1C(=O)Nc1cccc(-c2nnc(-c3ccccc3)o2)c1	-16*	-14	-9.5*	i	0.81	i	45%*	i	28%*	107*	i
COc1ccccc1OCCCN1C(=O)C(=O)c2cccc(C)c21	-12*	-15	-10*	i	0.77	i	49%*	i	i	112*	i
Oc1ccc(Br)cc1/C=N/n1c(-c2ccccc2)n[nH]c1=S	i	-12	i	i	1.2	i	.	.	.	.	.
N#Cc1cccc(C(c2nnnn2C2CCCC2)N2CCC(Cc3ccccc3)CC2)c1 (configuration not stated)	-12*	-16	-11*	i	0.11	i	58%*	i	30%*	112*	0.15*
CCn1cc(Br)c(C(=O)Nc2ccc(C(=O)OC(C)C)cc2)n1	-11*	-5	-9.7*	i	0.43	i	41%*	i	26%*	99*	i
CCc1ccc(C(=O)c2cnc3ccc(OC)cc3c2N2CCN(CC)CC2)cc1	i	-13	i	i	-1	i	i	i	i	.	.
CCN(c1ccccc1)c1ncnc2c1cnn2-c1ccccc1	i	-23	i	i	1.8	i	i	i	i	.	.
Cc1ccc(NC(=O)CN(Cc2ccco2)Cc2ccccc2O)cc1C	-15*	-13	-12*	i	-1.2	6*	72%*	i	42%*	134*	0.15*
Cc1cc(C)c(S(=O)(=O)NCc2ccc3c(c2)OCO3)c(C)c1	i	-6	i	i	-1.1	i	.	.	.	.	.
CCOC(=O)c1c(S(=O)(=O)Nc2ccc(F)cc2C)c(C)n(C)c1C	-14*	-1	-9.5*	i	0.1	i	64%*	i	26%*	116*	i
COc1ccc(O[C@H]2C=C[C@@H](c3ccccc3)O[C@@H]2COC(=O)CC/C(C)=N/OC[C@@H](O)[C@H]2O[C@@H]3OC(C)(C)O[C@@H]3[C@H]2O)cc1	i	-9	.	i	-1.1	i	.	.	.	.	.
COc1ccc(NC(C)=O)cc1S(=O)(=O)NC1CCSc2ccccc21 (configuration not stated)	i	-7	i	i	0.89	i	.	.	.	.	.

High-throughput results from PubChem.
